Reference: ChEMBL document CHEMBL3352113, “Cytoprotective pyridinol antioxidants as potential therapeutic agents for neurodegenerative and mitochondrial diseases” (Bioorg Med Chem, 2014)
The source made the active and inactive calls. The rule behind the calls is not given here.

Test system: Lymphocyte
Assay: Inhibition of oxidative stress-induced mitochondrial membrane depolarization in diethyl maleate-treated human lymphocytes obtained from FRDA patient assessed as cells with intact mitochondrial membrane potential at 250 nM pretreated for 16 hrs using TMRM by FACS analysis (reference value: 95%)
Assay type: functional
Set-up: scale not given: the % may be the effect or the level left
Conditions: not given

Compared with CCCCCCCCCCCCCCCCCCCc1c(C)c(N(C)C)nc(C)c1O, CCCCCCCCCCCCCCCCCCCc1nc(N(C)C)c(C)c(C)c1O is higher in Activity: 42% for the first, 44% for the second.

Test system: Lymphocyte
Assay: Inhibition of oxidative stress-induced mitochondrial membrane depolarization in diethyl maleate-treated human lymphocytes obtained from FRDA patient assessed as cells with intact mitochondrial membrane potential at 100 nM pretreated for 16 hrs using TMRM by FACS analysis (reference value: 95%)
Assay type: functional
Set-up: scale not given: the % may be the effect or the level left
Conditions: not given

Compared with CCCCCCCCCCCCCCCCCCCc1c(C)c(N(C)C)nc(C)c1O, CCCCCCCCCCCCCCCCCCCc1nc(N(C)C)c(C)c(C)c1O is higher in Activity: 23% for the first, 24% for the second.

Test system: Lymphocyte
Assay: Inhibition of oxidative stress-induced mitochondrial membrane depolarization in diethyl maleate-treated human lymphocytes obtained from FRDA patient assessed as cells with intact mitochondrial membrane potential at 500 nM pretreated for 16 hrs using TMRM by FACS analysis (reference value: 95%)
Assay type: functional
Set-up: scale not given: the % may be the effect or the level left
Conditions: not given

Compared with CCCCCCCCCCCCCCCCCCCc1c(C)c(N(C)C)nc(C)c1O, CCCCCCCCCCCCCCCCCCCc1nc(N(C)C)c(C)c(C)c1O is higher in Activity: 64% for the first, 65% for the second.

Species: Bos taurus
Assay: Inhibition of bovine heart mitochondrial NADH oxidase complex I/III/IV assessed as remaining activity at 1 uM by spectrophotometry relative to untreated control
Conditions: not given

Going from CCCCCCCCCCCCCCCCCCCc1c(C)c(N(C)C)nc(C)c1O to CCCCCCCCCCCCCCCCCCCc1nc(N(C)C)c(C)c(C)c1O, the Activity falls from 98% to 93%.

Test system: Lymphocyte
Assay: Cytoprotective activity in human lymphocytes obtained from Leigh's syndrome patient assessed as viable cells after 16 hrs by trypan blue exclusion assay
Assay type: functional, cell-based
Conditions: not given
How it was run: (§1)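 Lymphocytes from FRDA or Leigh's syndrome patients, grown in RPMI-1640 with 15% fetal calf serum and 2 mM glutamine, kept in log phase. Test agents at 0.1, 0.5 and 2.5 µM; diethyl maleate (DEM) added to deplete glutathione and induce oxidative stress. Viability expressed relative to untreated cells (100%). Values are mean ± SD/SEM as tabulated.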

In the case of CCCCCCCCCCCCCCCCCCCc1c(C)c(N(C)C)nc(C)c1O, the Activity is reported as “Dose-dependent effect”.
In the case of CCCCCCCCCCCCCCCCCCCc1nc(N(C)C)c(C)c(C)c1O, the Activity is reported as “Dose-dependent effect”.

Test system: Lymphocyte
Assay: Cytoprotective activity in human lymphocytes obtained from Leigh's syndrome patient assessed as viable cells at 0.1 uM after 16 hrs by trypan blue exclusion assay
Assay type: functional
Conditions: read-out: Activity
How it was run: as §1

Compared with CCCCCCCCCCCCCCCCCCCc1c(C)c(N(C)C)nc(C)c1O, CCCCCCCCCCCCCCCCCCCc1nc(N(C)C)c(C)c(C)c1O is lower in viability at 0.1 µM: 8% for the first, 4% for the second.

Test system: Lymphocyte
Assay: Cytoprotective activity in human lymphocytes obtained from Leigh's syndrome patient assessed as viable cells at 0.5 uM after 16 hrs by trypan blue exclusion assay
Assay type: functional
Conditions: read-out: Activity
How it was run: as §1

Going from CCCCCCCCCCCCCCCCCCCc1c(C)c(N(C)C)nc(C)c1O to CCCCCCCCCCCCCCCCCCCc1nc(N(C)C)c(C)c(C)c1O, the viability at 0.5 µM falls from 8% to 7%.

Test system: Lymphocyte
Assay: Cytoprotective activity in human lymphocytes obtained from FRDA patient assessed as viable cells at 0.1 uM after 16 hrs by trypan blue exclusion assay
Assay type: functional
Conditions: read-out: Activity
How it was run: as §1

Compared with CCCCCCCCCCCCCCCCCCCc1c(C)c(N(C)C)nc(C)c1O, CCCCCCCCCCCCCCCCCCCc1nc(N(C)C)c(C)c(C)c1O is lower in viability at 0.1 µM: 20% for the first, 17% for the second.

Test system: Lymphocyte
Assay: Increase in ATP production in CoQ10-deficient lymphocytes (unknown origin) assessed as cellular ATP level at 10 uM after 48 hrs using luciferin-luciferase reaction by bioluminescence assay relative to control
Assay type: functional
Conditions: not given
How it was run: (§2)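 CoQ10-deficient lymphocyte line GM17932 grown in glucose-free RPMI 1640 with 25 mM galactose, 2 mM glutamine and 10% dialyzed FBS, forcing oxidative phosphorylation. Incubated with compounds at 5, 10 or 25 µM for 48 h. Total intracellular ATP measured by luciferin–luciferase reaction, expressed as % of untreated control.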

Compared with CCCCCCCCCCCCCCCCCCCc1c(C)c(N(C)C)nc(C)c1O, CCCCCCCCCCCCCCCCCCCc1nc(N(C)C)c(C)c(C)c1O is lower in Activity: 103% for the first, 102% for the second.

Test system: Lymphocyte
Assay: Cytoprotective activity in human lymphocytes obtained from FRDA patient assessed as viable cells after 16 hrs by trypan blue exclusion assay
Assay type: functional, cell-based
Conditions: not given
How it was run: as §1

In the case of CCCCCCCCCCCCCCCCCCCc1c(C)c(N(C)C)nc(C)c1O, the Activity is reported as “Dose-dependent effect”.
For CCCCCCCCCCCCCCCCCCCc1nc(N(C)C)c(C)c(C)c1O, the Activity was “Dose-dependent effect”.

Species: Bos taurus
Assay: Inhibition of bovine heart mitochondrial NADH oxidase complex I/III/IV assessed as remaining activity at 5 uM by spectrophotometry relative to untreated control
Conditions: not given

First: CCCCCCCCCCCCCCCCCCCc1c(C)c(N(C)C)nc(C)c1O
Second: CCCCCCCCCCCCCCCCCCCc1nc(N(C)C)c(C)c(C)c1O
The Activity of the first is lower: 83% for the first, 88% for the second.

Test system: Lymphocyte
Assay: Inhibition of lipid peroxidation in diethyl maleate-treated human lymphocytes obtained from FRDA patient at 100 to 250 nM after 16 hrs using C11-BODIPY581/591 by FACS analysis
Assay type: functional, cell-based
Conditions: not given
How it was run: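 FRDA lymphocytes depleted of glutathione with DEM, probed with C11-BODIPY581/591. Green (oxidized) fluorescence read by flow cytometry at 490/510 nm. Median mean fluorescence taken relative to untreated control and converted to % lipid peroxidation scavenging; mean ± SEM, n = 3.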

In the case of CCCCCCCCCCCCCCCCCCCc1c(C)c(N(C)C)nc(C)c1O, the inhibition is reported as “inactive”.
In the case of CCCCCCCCCCCCCCCCCCCc1nc(N(C)C)c(C)c(C)c1O, the inhibition is reported as “inactive”.

Test system: Lymphocyte
Assay: Cytoprotective activity in human lymphocytes obtained from Leigh's syndrome patient assessed as viable cells at 2.5 uM after 16 hrs by trypan blue exclusion assay
Assay type: functional
Conditions: read-out: Activity
How it was run: as §1

Going from CCCCCCCCCCCCCCCCCCCc1c(C)c(N(C)C)nc(C)c1O to CCCCCCCCCCCCCCCCCCCc1nc(N(C)C)c(C)c(C)c1O, the viability at 2.5 µM falls from 87% to 66%.

Test system: Lymphocyte
Assay: Increase in ATP production in CoQ10-deficient lymphocytes (unknown origin) assessed as cellular ATP level at 5 uM after 48 hrs using luciferin-luciferase reaction by bioluminescence assay relative to control
Assay type: functional
Conditions: not given
How it was run: as §2

Compared with CCCCCCCCCCCCCCCCCCCc1c(C)c(N(C)C)nc(C)c1O, CCCCCCCCCCCCCCCCCCCc1nc(N(C)C)c(C)c(C)c1O is lower in Activity: 106% for the first, 102% for the second.

Test system: Lymphocyte
Assay: Inhibition of ROS generation in diethyl maleate-treated human lymphocytes obtained from FRDA patient compound pretreated at 100 to 500 nM for 16 hrs using DCFH-DA by FACS analysis
Assay type: functional, cell-based
Conditions: not given
How it was run: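 FRDA lymphocytes pretreated with compounds at 100, 250 and 500 nM for 16 h, then given DEM for 80 min to raise ROS. Stained with DCFH-DA for 15 min, then DCF fluorescence read by flow cytometry. Reported as % ROS scavenging; mean ± SEM of three experiments run in duplicate.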

In the case of CCCCCCCCCCCCCCCCCCCc1c(C)c(N(C)C)nc(C)c1O, the inhibition is reported as “inactive”.
In the case of CCCCCCCCCCCCCCCCCCCc1nc(N(C)C)c(C)c(C)c1O, the inhibition is reported as “inactive”.

Species: Bos taurus
Assay: Inhibition of bovine heart mitochondrial NADH oxidase complex I/III/IV assessed as remaining activity at 10 uM by spectrophotometry relative to untreated control
Conditions: not given

Going from CCCCCCCCCCCCCCCCCCCc1c(C)c(N(C)C)nc(C)c1O to CCCCCCCCCCCCCCCCCCCc1nc(N(C)C)c(C)c(C)c1O, the Activity rises from 81% to 85%.

Test system: Lymphocyte
Assay: Cytoprotective activity in human lymphocytes obtained from FRDA patient assessed as viable cells at 0.5 uM after 16 hrs by trypan blue exclusion assay
Assay type: functional
Conditions: read-out: Activity
How it was run: as §1

Compared with CCCCCCCCCCCCCCCCCCCc1c(C)c(N(C)C)nc(C)c1O, CCCCCCCCCCCCCCCCCCCc1nc(N(C)C)c(C)c(C)c1O is lower in viability at 0.5 µM: 50% for the first, 38% for the second.

Test system: Lymphocyte
Assay: Increase in ATP production in CoQ10-deficient lymphocytes (unknown origin) assessed as cellular ATP level at 25 uM after 48 hrs using luciferin-luciferase reaction by bioluminescence assay relative to control
Assay type: functional
Conditions: not given
How it was run: as §2

Compared with CCCCCCCCCCCCCCCCCCCc1c(C)c(N(C)C)nc(C)c1O, CCCCCCCCCCCCCCCCCCCc1nc(N(C)C)c(C)c(C)c1O is higher in Activity: 86% for the first, 99% for the second.

Species: Bos taurus
Assay: Inhibition of bovine heart mitochondrial NADH oxidase complex I/III/IV assessed as remaining activity by spectrophotometry relative to untreated control
Conditions: not given

For CCCCCCCCCCCCCCCCCCCc1c(C)c(N(C)C)nc(C)c1O, the inhibition was “Dose-dependent effect”.
For CCCCCCCCCCCCCCCCCCCc1nc(N(C)C)c(C)c(C)c1O, the inhibition was “Dose-dependent effect”.

Test system: not listed separately
Assay: Metabolic stability in bovine liver microsomes at 25 uM after 30 mins by reverse phase HPLC analysis
Assay type: ADME, Bos taurus
Conditions: cattle, read-out: Stability
How it was run: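 Compounds incubated 30 min with activated bovine liver microsomes. Remaining parent compound quantified by reversed-phase HPLC and expressed as % recovered; mean ± SD.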

CCCCCCCCCCCCCCCCCCCc1c(C)c(N(C)C)nc(C)c1O and CCCCCCCCCCCCCCCCCCCc1nc(N(C)C)c(C)c(C)c1O are the same in remaining at 0.5 h, 25 µM: 50% for the first, 50% for the second.

Test system: Lymphocyte
Assay: Cytoprotective activity in human lymphocytes obtained from FRDA patient assessed as viable cells at 2.5 uM after 16 hrs by trypan blue exclusion assay
Assay type: functional
Conditions: read-out: Activity
How it was run: as §1

Going from CCCCCCCCCCCCCCCCCCCc1c(C)c(N(C)C)nc(C)c1O to CCCCCCCCCCCCCCCCCCCc1nc(N(C)C)c(C)c(C)c1O, the viability at 2.5 µM falls from 87% to 76%.
